Tn7 DDE FP: inhibitors of Tn7 peptide binding to human fibrin DD(E). P02675. inhibition, % at 8.3 µM. AID 720508. 0.13% of 370,000 active. FP displacement of FITC-Tn7 peptide from fibrin DD(E); 0% = median of compound wells per plate;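 active = inhibition above the mean of compounds falling within the control limits plus 3 SD of them, cut at about 14% in these data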
Target sequence (P02675 whole entry, looked up): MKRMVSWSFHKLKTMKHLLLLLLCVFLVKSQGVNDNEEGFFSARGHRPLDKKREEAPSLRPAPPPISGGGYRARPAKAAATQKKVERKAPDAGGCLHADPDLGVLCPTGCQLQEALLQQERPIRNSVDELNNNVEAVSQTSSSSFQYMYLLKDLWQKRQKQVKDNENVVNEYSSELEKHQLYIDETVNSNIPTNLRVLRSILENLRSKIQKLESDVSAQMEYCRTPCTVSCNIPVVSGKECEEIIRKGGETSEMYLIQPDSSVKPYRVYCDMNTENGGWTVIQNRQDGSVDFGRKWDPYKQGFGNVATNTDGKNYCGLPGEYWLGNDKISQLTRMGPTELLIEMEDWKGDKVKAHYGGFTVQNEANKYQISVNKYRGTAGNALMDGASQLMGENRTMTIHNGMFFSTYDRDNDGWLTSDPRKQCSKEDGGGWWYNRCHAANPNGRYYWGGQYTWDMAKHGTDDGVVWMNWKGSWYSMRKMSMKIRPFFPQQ
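Assay system: Fibrin-DD(E) protein isolated from polymerized human fibrin clots; read-out basis: percent inhibition; medium: Tris/NaCl/CaCl2 buffer, pH 7.8; signal: FP measurement; incubation: 10 min plus 3 h, room temperature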
Tn6 DDE FP: disrupts Tn6 cyclic peptide binding to fibrin D-Dimer-E complex. inhibition, % at 8.3 µM. 0.21% of 370,000 active. P02675. AID 720509. Fibrin DD(E) TRITC-Tn6 fluorescence polarization displacement;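 active = inhibition above a per-campaign cutoff: mean of compounds within control limits plus 3 SD, cut at about 15% in these data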
DAGLB inh: diacylglycerol lipase beta (human) inhibition; 0.059% of 340,000 active; HEK293T DAGLB membrane lysate, EnzChek fluorogenic substrate; inhibition, % at 5.17 µM; Q8NCG7; in the data active = inhibition above about 34%
Cardio protect: modulators protecting cardiomyocytes from myocardial damage; H9c2 cardiomyocytes, H2O2 injury protection, ATPLite, 2 h; protection from H2O2 cell death, % at 20 µM; 0.63% of 360,000 active;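 active = compounds giving at least 50% protection of heart cells from peroxide-induced death in the single-dose screen, raw or plate-pattern-corrected value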
MT1-MMP act inh: blocks activation of human MT1-MMP; 0.061% of 360,000 active; GFP/RFP ratio change, % at 20 µM; AID 651647; P50281; HT1080 RFP-PRO-GFP cells, GFP/RFP ratio fluorescence, overnight; percent of plate control window, DMSO zero;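 active = GFP/RFP ratio change of at least 30% with cell ATP level not reduced by more than half and red fluorescence within 50% of control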
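Assay system: HT1080 RFP-PRO-GFP cells | Dosing: 20 µM single dose, 1% DMSO | Incubation: Cells overnight before dosing, compound overnight, 37 °C, 5% CO2 | Evaluation: GFP/RFP fluorescence ratio | Control set: DMSO-only wells and HT1080 RFP-L50D-GFP cell wells as references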
TAG inh: reduces triacylglycerol accumulation in H9c2 cells | Nile Red lipid (TAG) fluorescence; cells loaded with 200 µM oleic acid | inhibition, % at 12.5 µM | AID 651582 | 0.66% of 230,000 active;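 active = pattern-corrected inhibition of lipid staining of at least 50% with the nuclear-stain viability signal not falling by more than 50%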
DDE Tn6 FP ctr: counter-screen for inhibitors of Tn6 peptide binding to fibrin DD(E); inhibition, % at 8.3 µM; TRITC-Tn6 fluorescence polarization displacement; 0% = median of compound wells, not DMSO; shares compounds with Tn6 DDE FP; 2% of 680 active;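 active = inhibition above the mean of test compounds lying between the control limits plus 3 SD of those, cut at about 14% in these data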
DDE Tn6 confirm: confirmation of inhibitors of Tn6 binding to human fibrin DD(E); shares compounds with Tn6 DDE FP; FP displacement of TRITC-Tn6 peptide from DD(E); 0% = per-plate median of test wells; inhibition, % at 8.3 µM; 10% of 680 active;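 active = inhibition above the mean of compounds lying within the control limits plus 3 SD, cut at about 16% in these data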
A number is an active result; 0 = inactive; - = no result given. Shown are actives, neighbours in structure and some others; about 1.4% of the full set was active somewhere.

SMILES | Tn7 DDE FP | Tn6 DDE FP | DAGLB inh | Cardio protect | MT1-MMP act inh | TAG inh | DDE Tn6 FP ctr | DDE Tn6 confirm
CN1C2=N[C@@H](c3ccc4c(c3)OCO4)CC(=O)N2/C(=C\c2ccccc2)[C@H]1c1ccccc1 | 0 | 0 | - | - | - | - | - | -
Cc1cccc(NC(=O)NCCCN2CCN(c3ccc(F)cc3)CC2)c1 | 0 | 0 | - | - | - | - | - | -
C[C@@]12C(C[C@H](O)[C@@]34C[C@@H](CCC13)[C@@H](CO)C4=O)[C@](C)(C(=O)O)CC[C@@H]2O (some centres undefined) | 0 | 21 | - | 0 | 0 | - | 0 | 0
COc1ccc([C@H]2/C=C\CN(S(=O)(=O)c3cccc4cccnc34)[C@@H](C)C(=O)N2Cc2ccc(F)cc2)cc1 | 0 | 0 | 0 | 0 | 0 | 0 | - | -
COc1ccc(C=O)c(-c2c(CCO)sc3ccccc23)c1 | 0 | 0 | - | - | 0 | - | - | -
Cc1c(C)n(C)c2ccc(C(=O)NCc3cccs3)cc12 | 0 | 35.0 | 0 | 0 | 0 | 0 | 0 | 0
COc1ccc(/C=C\C(=O)NCc2ccc3c(c2)cc(C)n3C)cc1OC | 0 | 30.1 | 0 | 0 | 0 | 0 | 0 | 0
NS(=O)(=O)c1ccc(NS(=O)(=O)c2ccc(NC(=O)c3ccc(-c4ccccc4)cc3)cc2)cc1 | 0 | 32.3 | 0 | 0 | 0 | 0 | 0 | 17.4
C#CCNC(=O)C[C@H]1C[C@@]2(C(=O)OC)C(=C[C@H](C3CCCC3)O[C@@H]2C)N(Cc2cccc3ccccc23)C1=O | 0 | 0 | - | - | - | - | - | -
COc1ccccc1-n1c(SCC(=O)NC2CCS(=O)(=O)C2)nc2ccccc2c1=O (centres undefined) | 0 | 15 | 0 | 0 | 0 | 0 | 0 | 0
CCC(CC)C1C(C#N)=C(N)SC(N)=C1C#N | 0 | 0 | 0 | 0 | 0 | 0 | - | -
COc1ccc(S(=O)(=O)N(C)C[C@H]2Oc3ccc(NC(=O)Nc4ccc(C(F)(F)F)cc4)cc3C(=O)N([C@H](C)CO)C[C@@H]2C)cc1 | 0 | 81 | 0 | 0 | 0 | 0 | 0 | 34
CCC1=C(CC2NCCc3ccccc32)CC2c3cc(OC)c(OC)cc3CCN2C1 (centres undefined) | 0 | 23.5 | 0 | 0 | 0 | 0 | 0 | 0
COc1cccc(NC(=O)C2CCCN2C(=O)NCc2ccccc2)c1 (centres undefined) | 0 | 0 | - | - | - | - | - | -
O=C(NC(c1ccccc1)c1ccccc1)N1CCOCC1 | 0 | 16.2 | 0 | 0 | 0 | 0 | 0 | 0
CCOc1ccc(N(CC(=O)Nc2c(C)n(C)n(-c3ccccc3)c2=O)S(=O)(=O)c2ccc(C(C)(C)C)cc2)cc1 | 0 | 0 | - | - | - | - | - | -
COC(=O)[C@H]1C[C@@]2(C3C=CC=C3)c3ccccc3N[C@H]2N1 | 0 | 0 | - | - | - | - | - | -
CCc1ccc(CCNC(=O)OCCCN2CCC3(CCC(c4ccccc4)CC3)C2=O)cc1 (centres undefined) | 0 | 0 | - | - | - | - | - | -
O=C(OCCN1CCN(C2CN(Cc3cn(Cc4cccc(F)c4)nn3)S(=O)(=O)C2)CC1)c1cc2ccccc2o1 (centres undefined) | 0 | 0 | - | - | - | - | - | -
Cc1nc(N2CCOCC2)c(C#N)c2c1COC(C)(C)C2 | 0 | 0 | 0 | 0 | 0 | - | - | -
N#Cc1ccc2nc(-c3ccc(CN4CCC(c5nc6ccccc6[nH]5)CC4)cc3)c(-c3ccccc3)nc2c1 | 0 | 0 | - | - | - | - | - | -
O=C(CSc1ccc(-c2nc3ccccc3[nH]2)cn1)Nc1ccc(S(=O)(=O)N2CCCC2)cc1 | 0 | 58.6 | 0 | 0 | 0 | - | 0 | 0
COc1ccc2c(c1)C[C@@H](CON1C(C)(C)CCCC1(C)C)N2S(=O)(=O)c1ccc(C)cc1 | 0 | 0 | - | - | - | - | - | -
c1ccc2c(c1)ncn2CCC1CCCCC1 | 0 | 17.6 | 0 | 0 | 0 | 0 | 0 | 0
CN1CCS/C1=C/C=C1/SC(=S)N(Cc2ccccc2)C1=O | 0 | 38.0 | 0 | 0 | 0 | 0 | 0 | 15.8
COc1ccc(C(=O)NCc2ccc3c(c2)cc(C)n3C)cc1OC | 0 | 36.8 | 0 | 0 | 0 | 0 | 0 | 0
CCOC(=O)NC(=O)CSc1nc(C)cc(C(F)(F)F)c1C#N | 0 | 15.4 | 0 | 0 | 0 | 0 | 0 | 0
